Data: ChEMBL document CHEMBL1153852, “Steroidal lactones as inhibitors of 17beta-hydroxysteroid dehydrogenase type 5: chemical synthesis, enzyme inhibitory activity, and assessment of estrogenic and androgenic activities” (Eur J Med Chem, 2009)
pIC50: −log10 of the molar value. Calls of active or inactive are those of the source. The rule behind the calls is not given here.

Experiments:
[1] = target: T1, Aldo-keto reductase family 1 member C3 (Homo sapiens) (UniProt P42330); experiment: Inhibition of human 17beta-HSD5 expressed in HEK293 cells assessed as enzyme-mediated transformation of [14C]-4-androstene-3,17-dione in to [14C]-testosterone at 0.3 uM after 18 hrs; assay type: cell-based
T1 sequence (whole entry): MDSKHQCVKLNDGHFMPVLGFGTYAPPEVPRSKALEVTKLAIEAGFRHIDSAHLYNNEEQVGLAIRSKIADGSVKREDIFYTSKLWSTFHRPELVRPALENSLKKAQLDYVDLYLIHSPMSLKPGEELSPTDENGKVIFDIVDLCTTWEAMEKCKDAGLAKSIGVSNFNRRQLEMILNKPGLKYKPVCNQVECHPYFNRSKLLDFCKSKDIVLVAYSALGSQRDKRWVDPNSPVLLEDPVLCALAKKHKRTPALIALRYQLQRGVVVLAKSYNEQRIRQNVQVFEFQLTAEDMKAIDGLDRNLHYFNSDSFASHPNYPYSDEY
Outline: (§1)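 Intact HEK-293 cells stably over-expressing human 17β-HSD5, in freshly changed culture medium. [14C]-4-androstene-3,17-dione is added at 100 nM with inhibitor from an ethanolic solution; controls get ethanol only. After 18 h the conversion to [14C]-T is measured.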

[2] = target: T1, Aldo-keto reductase family 1 member C3 (Homo sapiens); experiment: Inhibition of human 17beta-HSD5 expressed in HEK293 cells assessed as enzyme-mediated transformation of [14C]-4-androstene-3,17-dione in to [14C]-testosterone at 3 uM after 18 hrs; assay type: cell-based; outline: as §1
[3] = target: T2, Aldo-keto reductase family 1 member C3 (Homo sapiens, UniProt P42330); experiment: Inhibition of human 17beta-HSD5 expressed in HEK293 cells assessed as enzyme-mediated transformation of [14C]-4-androstene-3,17-dione in to [14C]-testosterone after 18 hrs; assay type: cell-based
T2 sequence (P42330 whole entry): T1 sequence (whole entry)
Outline: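 Intact HEK-293 cells stably over-expressing human 17β-HSD5, in fresh culture medium. [14C]-4-androstene-3,17-dione 0.1 μM with inhibitor added in ethanol (ethanol alone as control), 18 h.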

[4] = target: T3, 17-beta-hydroxysteroid dehydrogenase type 2 (Homo sapiens) (UniProt P37059); experiment: Inhibition of human 17beta-HSD2 expressed in HEK293 cells assessed as enzyme-mediated transformation of [14C]-testosterone in to [14C]-4-androstene-3,17-dione at 0.1 uM; assay type: cell-based
T3 sequence (whole entry): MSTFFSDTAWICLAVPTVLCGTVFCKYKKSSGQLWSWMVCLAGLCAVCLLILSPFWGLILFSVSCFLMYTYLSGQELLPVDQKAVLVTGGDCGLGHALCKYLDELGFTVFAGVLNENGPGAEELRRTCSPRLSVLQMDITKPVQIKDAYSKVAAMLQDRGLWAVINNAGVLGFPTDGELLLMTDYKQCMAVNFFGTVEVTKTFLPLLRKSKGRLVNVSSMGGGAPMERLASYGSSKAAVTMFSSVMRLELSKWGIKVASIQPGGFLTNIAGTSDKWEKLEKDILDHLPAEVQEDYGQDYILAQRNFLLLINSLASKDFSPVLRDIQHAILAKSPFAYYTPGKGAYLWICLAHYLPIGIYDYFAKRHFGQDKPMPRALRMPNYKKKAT

[5] = target: T3, 17-beta-hydroxysteroid dehydrogenase type 2 (Homo sapiens); experiment: Inhibition of human 17beta-HSD2 expressed in HEK293 cells assessed as enzyme-mediated transformation of [14C]-testosterone in to [14C]-4-androstene-3,17-dione at 1 uM; assay type: cell-based
[6] = target: T4, 17-beta-hydroxysteroid dehydrogenase type 3 (Homo sapiens) (UniProt P37058); experiment: Inhibition of human 17beta-HSD3 expressed in HEK293 cells assessed as enzyme-mediated transformation of [14C]-4-androstene-3,17-dione in to [14C]-testosterone at 0.1 uM; assay type: cell-based
T4 sequence (whole entry): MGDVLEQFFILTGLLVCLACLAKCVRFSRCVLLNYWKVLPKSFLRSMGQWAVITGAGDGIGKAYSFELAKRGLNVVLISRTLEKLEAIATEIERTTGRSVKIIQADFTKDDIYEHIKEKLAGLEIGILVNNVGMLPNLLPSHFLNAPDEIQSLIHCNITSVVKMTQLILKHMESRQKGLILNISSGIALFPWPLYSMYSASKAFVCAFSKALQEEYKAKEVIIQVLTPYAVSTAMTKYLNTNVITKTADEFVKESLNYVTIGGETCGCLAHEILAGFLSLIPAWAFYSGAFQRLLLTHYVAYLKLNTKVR

[7] = target: T4, 17-beta-hydroxysteroid dehydrogenase type 3 (Homo sapiens); experiment: Inhibition of human 17beta-HSD3 expressed in HEK293 cells assessed as enzyme-mediated transformation of [14C]-4-androstene-3,17-dione in to [14C]-testosterone at 1 uM; assay type: cell-based
[8] = target: T5, 17-beta-hydroxysteroid dehydrogenase type 1 (Homo sapiens) (UniProt P14061); experiment: Inhibition of human 17beta-HSD1 expressed in HEK293 cells assessed as enzyme-mediated transformation of [14C]-E1 in to [14C]-E2 at 0.1 uM; assay type: cell-based
T5 sequence (whole entry): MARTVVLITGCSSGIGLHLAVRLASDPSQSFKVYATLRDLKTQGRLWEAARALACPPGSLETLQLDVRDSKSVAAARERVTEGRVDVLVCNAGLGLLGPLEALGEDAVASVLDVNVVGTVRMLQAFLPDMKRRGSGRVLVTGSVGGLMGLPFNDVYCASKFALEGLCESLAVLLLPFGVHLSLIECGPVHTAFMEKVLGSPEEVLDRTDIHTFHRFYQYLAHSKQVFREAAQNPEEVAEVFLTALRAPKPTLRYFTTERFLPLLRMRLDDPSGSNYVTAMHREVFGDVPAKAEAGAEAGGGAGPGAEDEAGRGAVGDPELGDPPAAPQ

[9] = target: T5, 17-beta-hydroxysteroid dehydrogenase type 1 (Homo sapiens); experiment: Inhibition of human 17beta-HSD1 expressed in HEK293 cells assessed as enzyme-mediated transformation of [14C]-E1 in to [14C]-E2 at 1 uM; assay type: cell-based
[10] = target: T6, Progesterone receptor (Rattus norvegicus) (UniProt Q63449); experiment: Binding affinity to rat uterus progesterone receptor at 0.01 uM
T6 sequence (whole entry): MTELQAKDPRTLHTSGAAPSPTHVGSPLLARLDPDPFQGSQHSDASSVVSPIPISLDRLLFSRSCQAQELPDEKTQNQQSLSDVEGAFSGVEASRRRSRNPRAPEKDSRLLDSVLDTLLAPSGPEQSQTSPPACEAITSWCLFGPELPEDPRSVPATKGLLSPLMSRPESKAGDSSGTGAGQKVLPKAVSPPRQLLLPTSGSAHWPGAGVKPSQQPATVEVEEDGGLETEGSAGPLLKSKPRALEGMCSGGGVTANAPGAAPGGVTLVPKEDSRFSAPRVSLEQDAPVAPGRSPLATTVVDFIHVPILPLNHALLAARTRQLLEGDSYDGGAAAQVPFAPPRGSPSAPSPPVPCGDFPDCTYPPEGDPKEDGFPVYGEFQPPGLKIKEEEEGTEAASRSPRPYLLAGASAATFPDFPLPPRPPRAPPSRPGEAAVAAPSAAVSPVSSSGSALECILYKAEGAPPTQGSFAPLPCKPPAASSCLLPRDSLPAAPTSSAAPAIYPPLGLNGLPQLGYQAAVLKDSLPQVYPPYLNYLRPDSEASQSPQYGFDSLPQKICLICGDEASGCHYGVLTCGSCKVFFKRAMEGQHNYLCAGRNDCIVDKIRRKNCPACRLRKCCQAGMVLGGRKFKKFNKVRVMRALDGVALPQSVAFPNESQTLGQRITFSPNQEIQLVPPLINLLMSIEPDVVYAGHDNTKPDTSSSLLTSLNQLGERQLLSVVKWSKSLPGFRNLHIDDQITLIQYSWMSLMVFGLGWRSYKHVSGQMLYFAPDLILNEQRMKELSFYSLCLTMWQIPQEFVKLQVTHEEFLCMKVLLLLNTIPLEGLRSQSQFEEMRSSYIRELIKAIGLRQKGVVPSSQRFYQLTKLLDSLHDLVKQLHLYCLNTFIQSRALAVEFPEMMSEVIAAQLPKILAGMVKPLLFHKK

Mus musculus [11] = species on record: Mus musculus; experiment: Androgenic activity in mouse SC115 cells expressing androgen receptor assessed as DHT-induced cell proliferation at 0.1 uM after 10 days relative to DHT; assay type: functional, cell-based
Outline: (§2)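 SC115 Shionogi clone selected for DHT sensitivity, in MEM with 2% dextran-charcoal-treated FCS, seeded at 20,000 cells/well. After 24 h the medium is renewed and lactones added at 0.1 and 1, without DHT. Final ethanol is 0.01%. Cells are grown 10 days at 37 °C in 5% CO2, with medium changed every 3–4 days. DNA is measured by DABA fluorescence; DHT-stimulated growth is set to 100%.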

Mus musculus [12] = species on record: Mus musculus; experiment: Androgenic activity in mouse SC115 cells expressing androgen receptor assessed as DHT-induced cell proliferation at 1 uM after 10 days relative to DHT; assay type: functional, cell-based; outline: as §2
[13] = Antiandrogenic activity in mouse SC115 cells expressing androgen receptor assessed as inhibition of DHT-induced cell proliferation at 1 uM after 10 days relative to DHT; assay type: functional; conditions: 240 h
Outline: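 SC115 Shionogi clone chosen for high DHT sensitivity; plated at 20,000 cells/well in MEM with 2% dextran-coated charcoal-treated FCS. After 24 h, medium changed and compound (0.1 or 1 μM) added with 0.3 nM DHT; ethanol 0.01% final. 10 days at 37 °C, medium changed every 3–4 days. Growth read as DNA content (DABA fluorescence); DHT-stimulated growth set to 100%; triplicates, mean ± SEM.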

ZR-75-1 [14] = experiment: Estrogenic activity in human ZR-75-1 cells expressing estrogen receptor assessed as estrogen-induced cell proliferation at 0.03 uM after 9 days relative to estrogen; assay type: functional, cell-based
Outline: (§3)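 ZR-75-1 cells are resuspended in phenol red-free RPMI 1640 with 5% dextran-charcoal-treated FBS and seeded at 10,000 cells/well. After 3 days of adhesion, lactones from ethanol stocks are added alone or with E2 (0.1 nM). Cells grow 9 days at 37 °C in 5% CO2, with medium changed every 2–3 days. DNA is measured by DABA fluorescence; E2-induced growth is set to 100%.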

ZR-75-1 [15] = experiment: Estrogenic activity in human ZR-75-1 cells expressing estrogen receptor assessed as estrogen-induced cell proliferation at 1 uM after 9 days relative to estrogen; assay type: functional; outline: as §3
ZR-75-1 [16] = experiment: Antiestrogenic activity in human ZR-75-1 cells expressing estrogen receptor assessed as inhibition of estrogen-induced cell proliferation at 0.1 nM after 9 days relative to estrogen; assay type: functional, cell-based

Question: Which results are given for C[C@]12CC[C@@H]3c4ccc(O)cc4CC[C@H]3[C@@H]1CC[C@@]21CCCC(=O)O1?
Answer: inhibition [1]: 92%; inhibition [2]: 95%; pIC50 [3]: 7.70; Activity [4]: Active; Activity [5]: Active; inhibition [6]: 25%; inhibition [7]: 34%

Question: What does the source list for CC1CC[C@@]2(CC[C@H]3[C@@H]4CCc5cc(O)ccc5[C@H]4CC[C@@]32C)OC1=O (mixture of isomers)?
Answer: inhibition [1]: 93%; inhibition [2]: 94%; pIC50 [3]: 7.80; Activity [4]: Active; Activity [5]: Active

Question: For C[C@]12CC[C@@H]3c4ccccc4CC[C@H]3[C@@H]1CC[C@@]21CCCC(=O)O1, which inhibition [1] is on record?
Answer: The inhibition was 93%.

Question: What about the inhibition [2] of the same compound?
Answer: The inhibition was 95%.

Question: What about the pIC50 [3] of the same compound?
Answer: The pIC50 was 8.00.

Question: What about the inhibition [8] of the same compound?
Answer: The inhibition was 21%.

Question: What about the inhibition [9] of the same compound?
Answer: Its inhibition is 21%.

Question: And the inhibition [6]?
Answer: The inhibition was 25%.

Question: What about the inhibition [7] of the same compound?
Answer: The inhibition was 64%.

Question: For C[C@@H]1C[C@H]2[C@@H]3CCC4=CC(=O)C=C[C@]4(C)[C@@]3(F)[C@@H](O)C[C@]2(C)[C@@]1(O)C(=O)CO, which Activity [10] is on record?
Answer: The Activity was 0%.

Question: Which Activity [10] does the source give for C[C@]12CC[C@@H]3c4ccc(O)cc4CC[C@H]3[C@@H]1CC[C@@H]2O here?
Answer: The Activity was 6%.

Question: For CC1CC[C@@]2(CC[C@H]3[C@@H]4CCc5ccccc5[C@H]4CC[C@@]32C)OC1=O (stereo not given in full), which inhibition [1] is on record?
Answer: The inhibition was 91%.

Question: What about the inhibition [2] of the same compound?
Answer: Its inhibition is 94%.

Question: And the pIC50 [3]?
Answer: Its pIC50 is 8.21.

Question: And the inhibition [8]?
Answer: Its inhibition is 21%.

Question: And the inhibition [9]?
Answer: Its inhibition is 21%.

Question: And the inhibition [6]?
Answer: Its inhibition is 25%.

Question: What about the inhibition [7] of the same compound?
Answer: The inhibition was 64%.

Question: Which Activity (Mus musculus [11]) does the source give for CC(C)(O)C(=O)Nc1ccc([N+](=O)[O-])c(C(F)(F)F)c1 [HYDROXYFLUTAMIDE] here?
Answer: The Activity was “inactive”.

Question: And the Activity (Mus musculus [12])?
Answer: Its Activity is “inactive”.

Question: And the inhibition at 1 µM [13]?
Answer: Its inhibition at 1 µM is 94%.

Question: For C[C@]12CCC(=O)C[C@@H]1CC[C@@H]1[C@@H]2CC[C@]2(C)[C@@H](O)CC[C@@H]12, which Activity [10] is on record?
Answer: The Activity was 3%.

Question: For CCCCN(C)C(=O)CCCCCCCCCC[C@@H]1Cc2cc(O)ccc2[C@H]2CC[C@]3(C)[C@@H](O)[C@H](Cl)C[C@H]3[C@H]12, which Activity (ZR-75-1 [14]) is on record?
Answer: Its Activity is “inactive”.

Question: What about the Activity (ZR-75-1 [15]) of the same compound?
Answer: Its Activity is “inactive”.

Question: What about the Activity (ZR-75-1 [16]) of the same compound?
Answer: The Activity was “Active”.
